Results from ChEMBL document CHEMBL2086252, “Syntheses and evaluation of anticonvulsant activity of novel branched alkyl carbamates” (J Med Chem, 2012).
Active and inactive are the calls of the source.

Tests used:
Rattus norvegicus [1] = assay: Neurotoxicity in pilocarpine-induced status epilepticus Sprague-Dawley albino rat model assessed as minimal motor impairment at 160 mg/kg, ip after 0.5 hrs by rotarod test; type: toxicity, organism-based; parameters: dose 160 mg/kg, route intraperitoneal; settings: in vivo
Rattus norvegicus [2] = assay: Neurotoxicity in pilocarpine-induced status epilepticus Sprague-Dawley albino rat model assessed as minimal motor impairment at 100 mg/kg, ip after 4 hrs by rotarod test; type: toxicity, organism-based; parameters: dose 100 mg/kg, route intraperitoneal; settings: in vivo
Rattus norvegicus [3] = assay: Neurotoxicity in pilocarpine-induced status epilepticus Sprague-Dawley albino rat model assessed as minimal motor impairment at 100 mg/kg, ip after 1 hr by rotarod test; type: toxicity, organism-based; parameters: dose 100 mg/kg, route intraperitoneal; settings: in vivo
Rattus norvegicus [4] = assay: Anticonvulsant activity in Sprague-Dawley albino rat assessed as protection against maximal electroshock-induced seizures at 30 mg/kg, po after 4 hrs; type: functional, organism-based; parameters: dose 30 mg/kg
Method in brief: (§1)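 Rats dosed orally. Anti-MES protection was scored as animals protected over animals tested at each time after dosing. Neurotoxicity was scored as motor impairment or sedation, as animals affected over animals tested.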

Mus musculus [5] = assay: Anticonvulsant activity in albino CF1 mouse assessed as protection against subcutaneous metrazol-induced seizures at 30 mg/kg, ip after 0.5 hrs; type: functional, organism-based; parameters: dose 30 mg/kg
Method in brief: (§2)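 Mice dosed ip at 30, 100 or 300 mg/kg, then tested 0.5 h and 4 h after administration in the MES or scMet test. Protection was recorded as animals protected over animals tested. Neurotoxicity was recorded as motor impairment or sedation, as animals affected over animals tested.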

Rattus norvegicus [6] = assay: Anticonvulsant activity in Sprague-Dawley albino rat assessed as protection against maximal electroshock-induced seizures at 30 mg/kg, po after 1 hr; type: functional, organism-based; parameters: dose 30 mg/kg; method in brief: as §1
Mus musculus [7] = assay: Anticonvulsant activity in albino CF1 mouse assessed as protection against subcutaneous metrazol-induced seizures at 300 mg/kg, ip after 4 hrs; type: functional, organism-based; parameters: dose 300 mg/kg; method in brief: as §2
Rattus norvegicus [8] = assay: Neurotoxicity in pilocarpine-induced status epilepticus Sprague-Dawley albino rat model assessed as minimal motor impairment at 100 mg/kg, ip after 0.25 hr by rotarod test; type: toxicity, organism-based; parameters: dose 100 mg/kg, route intraperitoneal; settings: in vivo
Rattus norvegicus [9] = assay: Neurotoxicity in pilocarpine-induced status epilepticus Sprague-Dawley albino rat model assessed as minimal motor impairment at 30 mg/kg, ip after 2 hrs by rotarod test; type: toxicity, organism-based; parameters: dose 30 mg/kg, route intraperitoneal; settings: in vivo
Method in brief: (§3)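 Rat pilocarpine status epilepticus model: test carbamate given at 0 or 30 min after the first observed Racine stage 3 motor seizure, which marks SE onset. Neurotoxicity was scored within the same model.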

Rattus norvegicus [10] = assay: Neurotoxicity in pilocarpine-induced status epilepticus Sprague-Dawley albino rat model assessed as minimal motor impairment at 30 mg/kg, ip after 0.5 hrs by rotarod test; type: toxicity, organism-based; parameters: dose 30 mg/kg, route intraperitoneal; settings: in vivo; method in brief: as §3
Rattus norvegicus [11] = assay: Neurotoxicity in pilocarpine-induced status epilepticus Sprague-Dawley albino rat model assessed as minimal motor impairment at 100 mg/kg, ip after 2 hrs by rotarod test; type: toxicity, organism-based; parameters: dose 100 mg/kg, route intraperitoneal; settings: in vivo
Mus musculus [12] = assay: Anticonvulsant activity in albino CF1 mouse assessed as protection against maximal electroshock-induced seizures at 30 mg/kg, ip after 0.5 hrs; type: functional, organism-based; parameters: dose 30 mg/kg; method in brief: as §2
Rattus norvegicus [13] = assay: Neurotoxicity in pilocarpine-induced status epilepticus Sprague-Dawley albino rat model assessed as minimal motor impairment at 100 mg/kg, ip after 0.5 hrs by rotarod test; type: toxicity, organism-based; parameters: dose 100 mg/kg, route intraperitoneal; settings: in vivo
Rattus norvegicus [14] = assay: Anticonvulsant activity in Sprague-Dawley albino rat assessed as protection against maximal electroshock-induced seizures at 30 mg/kg, po after 2 hrs; type: functional, organism-based; parameters: dose 30 mg/kg; method in brief: as §1
Rattus norvegicus [15] = assay: Anticonvulsant activity in Sprague-Dawley albino rat assessed as protection against maximal electroshock-induced seizures at 30 mg/kg, po after 15 mins; type: functional, organism-based; parameters: dose 30 mg/kg; method in brief: as §1
Mus musculus [16] = assay: Protective index, ratio of TD50 for ip dosed albino CF1 mouse by rotarod test to ED50 for ip dosed albino CF1 mouse by 6 Hz psychomotor seizure test; type: functional
Method in brief: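 Protective index calculated as TD50/ED50, with TD50 and ED50 taken from the same species and dosing route.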

Mus musculus [17] = assay: Anticonvulsant activity in albino CF1 mouse assessed as protection against subcutaneous metrazol-induced seizures at 30 mg/kg, ip after 4 hrs; type: functional, organism-based; parameters: dose 30 mg/kg; method in brief: as §2
Mus musculus [18] = assay: Anticonvulsant activity in albino CF1 mouse assessed as protection against subcutaneous metrazol-induced seizures at 100 mg/kg, ip after 4 hrs; type: functional, organism-based; parameters: dose 100 mg/kg; method in brief: as §2
Mus musculus [19] = assay: Anticonvulsant activity in albino CF1 mouse assessed as protection against subcutaneous metrazol-induced seizures at 100 mg/kg, ip after 0.5 hrs; type: functional, organism-based; parameters: dose 100 mg/kg; method in brief: as §2
Rattus norvegicus [20] = assay: Neurotoxicity in Sprague-Dawley albino rat assessed as minimal motor impairment at 30 mg/kg, po by rotarod test; type: toxicity, organism-based; parameters: dose 30 mg/kg, route oral; settings: in vivo; method in brief: as §1
Mus musculus [21] = assay: Neurotoxicity in albino CF1 mouse assessed as minimal motor impairment at 100 mg/kg, ip after 4 hrs by rotarod test; type: toxicity, organism-based; parameters: dose 100 mg/kg, route intraperitoneal; settings: in vivo; method in brief: as §2
Rattus norvegicus [22] = assay: Neurotoxicity in pilocarpine-induced status epilepticus Sprague-Dawley albino rat model assessed as minimal motor impairment at 50 mg/kg, ip after 0.5 hrs by rotarod test; type: toxicity, organism-based; parameters: dose 50 mg/kg, route intraperitoneal; settings: in vivo; method in brief: as §3
Rattus norvegicus [23] = assay: Neurotoxicity in pilocarpine-induced status epilepticus Sprague-Dawley albino rat model assessed as minimal motor impairment at 30 mg/kg, ip after 0.25 hr by rotarod test; type: toxicity, organism-based; parameters: dose 30 mg/kg, route intraperitoneal; settings: in vivo; method in brief: as §3
Mus musculus [24] = assay: Anticonvulsant activity in albino CF1 mouse assessed as protection against maximal electroshock-induced seizures at 300 mg/kg, ip after 4 hrs; type: functional, organism-based; parameters: dose 300 mg/kg; method in brief: as §2
Rattus norvegicus [25] = assay: Anticonvulsant activity in Sprague-Dawley albino rat assessed as protection against pilocarpine-induced status epilepticus at 65 mg/kg, ip; type: functional, organism-based; parameters: dose 65 mg/kg
Method in brief: (§4)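 Pilocarpine status epilepticus model in rats. Number and severity of convulsive seizures were observed behaviourally.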

Mus musculus [26] = assay: Neurotoxicity in albino CF1 mouse assessed as minimal motor impairment at 30 mg/kg, ip after 4 hrs by rotarod test; type: toxicity, organism-based; parameters: dose 30 mg/kg, route intraperitoneal; settings: in vivo; method in brief: as §2
Mus musculus [27] = assay: Anticonvulsant activity in albino CF1 mouse assessed as protection against maximal electroshock-induced seizures at 100 mg/kg, ip after 4 hrs; type: functional, organism-based; parameters: dose 100 mg/kg; method in brief: as §2
Mus musculus [28] = assay: Anticonvulsant activity in albino CF1 mouse assessed as protection against maximal electroshock-induced seizures at 30 mg/kg, ip after 4 hrs; type: functional, organism-based; parameters: dose 30 mg/kg; method in brief: as §2
Rattus norvegicus [29] = assay: Neurotoxicity in pilocarpine-induced status epilepticus Sprague-Dawley albino rat model assessed as minimal motor impairment at 300 mg/kg, ip after 0.5 hrs by rotarod test; type: toxicity, organism-based; parameters: dose 300 mg/kg, route intraperitoneal; settings: in vivo; method in brief: as §3
Rattus norvegicus [30] = assay: Neurotoxicity in pilocarpine-induced status epilepticus Sprague-Dawley albino rat model assessed as minimal motor impairment at 300 mg/kg, ip after 0.25 hr by rotarod test; type: toxicity, organism-based; parameters: dose 300 mg/kg, route intraperitoneal; settings: in vivo; method in brief: as §3
Mus musculus [31] = assay: Neurotoxicity in albino CF1 mouse assessed as minimal motor impairment at 30 mg/kg, ip after 0.5 hrs by rotarod test; type: toxicity, organism-based; parameters: dose 30 mg/kg, route intraperitoneal; settings: in vivo; method in brief: as §2
Mus musculus [32] = assay: Anticonvulsant activity in ip dosed albino CF-1 mouse assessed as protection against 6 Hz psychomotor seizure; type: functional; settings: albino CF-1, ip
Method in brief: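 Quantitative testing: rats dosed orally or ip in MES and scMet tests, and mice dosed ip, including the 6 Hz (32 mA) psychomotor seizure test. ED50 and TD50 were reported in mg/kg with ranges in parentheses. Protective index was calculated as TD50/ED50.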

Rattus norvegicus [33] = assay: Anticonvulsant activity in ip dosed Sprague-Dawley albino rat assessed as protection against pilocarpine-induced status epilepticus after 0.5 hrs; type: functional; method in brief: as §4
Rattus norvegicus [34] = assay: Neurotoxicity in pilocarpine-induced status epilepticus Sprague-Dawley albino rat model assessed as minimal motor impairment at 30 mg/kg, ip after 1 hr by rotarod test; type: toxicity, organism-based; parameters: dose 30 mg/kg, route intraperitoneal; settings: in vivo; method in brief: as §3
Mus musculus [35] = assay: Anticonvulsant activity in albino CF1 mouse assessed as protection against maximal electroshock-induced seizures at 100 mg/kg, ip after 0.5 hrs; type: functional, organism-based; parameters: dose 100 mg/kg; method in brief: as §2
Rattus norvegicus [36] = assay: Anticonvulsant activity in Sprague-Dawley albino rat assessed as protection against maximal electroshock-induced seizures at 30 mg/kg, po after 30 mins; type: functional, organism-based; parameters: dose 30 mg/kg; method in brief: as §1
Rattus norvegicus [37] = assay: Neurotoxicity in pilocarpine-induced status epilepticus Sprague-Dawley albino rat model assessed as minimal motor impairment at 30 mg/kg, ip after 4 hrs by rotarod test; type: toxicity, organism-based; parameters: dose 30 mg/kg, route intraperitoneal; settings: in vivo; method in brief: as §3
Mus musculus [38] = assay: Neurotoxicity in albino CF1 mouse assessed as minimal motor impairment at 100 mg/kg, ip after 0.5 hrs by rotarod test; type: toxicity, organism-based; parameters: dose 100 mg/kg, route intraperitoneal; settings: in vivo; method in brief: as §2
Mus musculus [39] = assay: Neurotoxicity in albino CF1 mouse assessed as minimal motor impairment at 300 mg/kg, ip after 4 hrs by rotarod test; type: toxicity, organism-based; parameters: dose 300 mg/kg, route intraperitoneal; settings: in vivo; method in brief: as §2

CC(C)C(COC(N)=O)C(C)C
inactive: Activity (Rattus norvegicus [4]) | Activity (Mus musculus [5]) | Activity (Rattus norvegicus [6]) | Activity (Mus musculus [7]) | Activity (Mus musculus [12]) | Activity (Rattus norvegicus [14]) | Activity (Rattus norvegicus [15]) | Activity (Mus musculus [17]) | Activity (Mus musculus [18]) | Activity (Mus musculus [19]) | Activity (Mus musculus [24]) | Activity (Mus musculus [27]) | Activity (Mus musculus [28]) | Activity (Mus musculus [35]) | Activity (Rattus norvegicus [36])
Non-toxic: Activity (Rattus norvegicus [2]) | Activity (Rattus norvegicus [3]) | Activity (Rattus norvegicus [9]) | Activity (Rattus norvegicus [10]) | Activity (Rattus norvegicus [11]) | Activity (Rattus norvegicus [20]) | Activity (Mus musculus [21]) | Activity (Rattus norvegicus [22]) | Activity (Rattus norvegicus [23]) | Activity (Mus musculus [26]) | Activity (Mus musculus [31]) | Activity (Rattus norvegicus [34]) | Activity (Rattus norvegicus [37]) | Activity (Mus musculus [38]) | Activity (Mus musculus [39])
3.4: Ratio TD50/ED50 (Mus musculus [16])
41 mg/kg: ED50 (Mus musculus [32])
Toxic: Activity (Rattus norvegicus [1]) | Activity (Rattus norvegicus [8]) | Activity (Rattus norvegicus [13]) | Activity (Rattus norvegicus [29]) | Activity (Rattus norvegicus [30])
active: Activity (Rattus norvegicus [25])
94 mg/kg: ED50 (Rattus norvegicus [33])
184 mg/kg: ED97 (Rattus norvegicus [33])
